From ChEMBL document CHEMBL1255544, “Synthesis and evaluation of novel chloropyrrole molecules designed by molecular hybridization of common pharmacophores as potential antimicrobial agents” (2010)
Converted amounts (≈) assume the structure as drawn. The source made the active and inactive calls. No cut-off for these calls is given here.

Assays:
Candida albicans [1] = test: Antimicrobial activity against Candida albicans after 48 hrs by broth dilution method; format: functional
How it was run: (§1)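 MIC by broth dilution: the lowest concentration (highest dilution) that arrested bacterial or fungal growth. Strains were E. coli ATCC-25922, S. aureus ATCC-25923, P. aeruginosa ATCC-27853 and C. albicans.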

Pseudomonas aeruginosa [2] = test: Antimicrobial activity against Pseudomonas aeruginosa ATCC 27853 at 100 ug/ml after 24 hrs by broth dilution method; format: functional, organism-based
Klebsiella pneumoniae [3] = test: Antimicrobial activity against Klebsiella pneumoniae at 100 ug/ml after 24 hrs by broth dilution method; format: functional, organism-based
Candida albicans [4] = test: Antimicrobial activity against Candida albicans after 48 hrs by agar dilution method; format: functional
How it was run: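 Candida albicans tested by agar dilution, with compounds in DMSO.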

Escherichia coli [5] = test: Antimicrobial activity against Escherichia coli ATCC […] after 24 hrs by broth dilution method; format: functional; how it was run: as §1
Staphylococcus aureus [6] = test: Antimicrobial activity against Staphylococcus aureus ATCC 25923 after 24 hrs by broth dilution method; format: functional; conditions: ATCC 25923, 24 h; how it was run: as §1
Staphylococcus aureus [7] = test: Antimicrobial activity against Staphylococcus aureus ATCC 25923 after 24 hrs by disk diffusion method; format: functional
How it was run: (§2)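 Zone of inhibition by disc diffusion against E. coli ATCC-25922, S. aureus ATCC-25923, P. aeruginosa ATCC-27853 and recultured Klebsiella pneumoniae.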

Escherichia coli [8] = test: Antimicrobial activity against Escherichia coli ATCC […] after 24 hrs by disk diffusion method; format: functional; how it was run: as §2
Klebsiella pneumoniae [9] = test: Antimicrobial activity against Klebsiella pneumoniae after 24 hrs by broth dilution method
Klebsiella pneumoniae [10] = test: Antimicrobial activity against Klebsiella pneumoniae after 24 hrs by disk diffusion method; format: functional; how it was run: as §2
Pseudomonas aeruginosa [11] = test: Antimicrobial activity against Pseudomonas aeruginosa ATCC 27853 after 24 hrs by broth dilution method; format: functional; conditions: ATCC 27853, 24 h; how it was run: as §1
Pseudomonas aeruginosa [12] = test: Antimicrobial activity against Pseudomonas aeruginosa ATCC 27853 after 24 hrs by disk diffusion method; format: functional; how it was run: as §2

Row | Structure (SMILES) | MIC (Candida albicans [1]) | Activity (Pseudomonas aeruginosa [2]) | Activity (Klebsiella pneumoniae [3]) | diameter of the inhibition zone (DIZ) (Candida albicans [4]) | MIC (Escherichia coli [5]) | MIC (Staphylococcus aureus [6]) | diameter of the inhibition zone (DIZ) (Staphylococcus aureus [7]) | diameter of the inhibition zone (DIZ) (Escherichia coli [8]) | MIC (Klebsiella pneumoniae [9]) | Zone of inhibition (Klebsiella pneumoniae [10]; Klebsiella pneumoniae, 24 h) | diameter of the inhibition zone (DIZ) (Staphylococcus aureus [7]; Staphylococcus aureus, ATCC 25923, 24 h) | Zone of inhibition (Escherichia coli [8]; Escherichia coli, ATCC 2522, 24 h) | MIC (Pseudomonas aeruginosa [11]) | diameter of the inhibition zone (DIZ) (Klebsiella pneumoniae [10]) | diameter of the inhibition zone (DIZ) (Pseudomonas aeruginosa [12])
1 | O=C(/C=C/c1ccco1)c1ccc(Cl)[nH]1 | 100 µg/mL (≈ 451 µM) | inactive | inactive | 10 mm | 12.5 µg/mL (≈ 56.4 µM) | 25 µg/mL (≈ 113 µM) | 15 mm | 16 mm |  |  |  |  |  |  | 
2 | COc1ccc(/C=C/C(=O)c2ccc(Cl)[nH]2)cc1OC | 100 µg/mL (≈ 343 µM) | inactive | inactive | 14 mm | 25 µg/mL (≈ 85.7 µM) | 25 µg/mL (≈ 85.7 µM) | 13 mm | 13 mm |  |  |  |  |  |  | 
3 | O=C(O)c1cn(C2CC2)c2cc(N3CCNCC3)c(F)cc2c1=O [CIPROFLOXACIN] |  |  |  |  | 1.06 µg/mL (≈ 3.2 µM) | 1.56 µg/mL (≈ 4.71 µM) |  |  | 1.56 µg/mL (≈ 4.71 µM) | 26 mm | 20 mm | 25 mm | 3.12 µg/mL (≈ 9.43 µM) |  | 
4 | O=C(/C=C/c1ccc(Cl)cc1)c1cc(Cl)c(Cl)[nH]1 | 50 µg/mL (≈ 166 µM) |  |  | 14 mm | 6.25 µg/mL (≈ 20.8 µM) | 3.12 µg/mL (≈ 10.4 µM) | 25 mm | 16 mm |  |  |  |  | 25 µg/mL (≈ 83.2 µM) | 17 mm | 16 mm
5 | COc1ccc(/C=C/C(=O)c2ccc(Cl)[nH]2)cc1 | 100 µg/mL (≈ 382 µM) | inactive | inactive | 14 mm | 50 µg/mL (≈ 191 µM) | 25 µg/mL (≈ 95.5 µM) | 17 mm | 10 mm |  |  |  |  |  |  | 
6 | CN(C)c1ccc(/C=N/NC(=O)c2cc(Cl)c(Cl)[nH]2)cc1 | 12.5 µg/mL (≈ 38.4 µM) |  |  | 22 mm | 6.25 µg/mL (≈ 19.2 µM) | 12.5 µg/mL (≈ 38.4 µM) | 15 mm | 22 mm |  |  |  |  | 25 µg/mL (≈ 76.9 µM) | 12 mm | 15 mm
7 | O=C(N/N=C/c1ccco1)c1cc(Cl)c(Cl)[nH]1 | 12.5 µg/mL (≈ 45.9 µM) |  |  | 23 mm | 3.12 µg/mL (≈ 11.5 µM) | 1.56 µg/mL (≈ 5.73 µM) | 26 mm | 24 mm |  |  |  |  | 25 µg/mL (≈ 91.9 µM) | 20 mm | 24 mm
